{"data": "Measurements of several laboratories", "note": "Lines come from different studies, so protocols differ."}
{"SMILES": "O=[N+]([O-])NC(=S)NN=Cc1ccc(Br)cc1", "target or system": "Leishmania major", "test": "parasite growth, MTT", "conditions": "72 h, promastigote", "quantity": "IC50", "value": "433 µM"}
{"SMILES": "CN[C@H](CC(C)C)C(=O)N[C@H]1C(=O)N[C@@H](CC(N)=O)C(=O)N[C@H]2C(=O)N[C@H]3C(=O)N[C@H](C(=O)N[C@H](C(=O)O)c4cc(O)cc(O)c4-c4cc3ccc4O)[C@H](O)c3ccc(c(Cl)c3)Oc3cc2cc(c3O[C@@H]2O[C@H](CO)[C@@H](O)[C@H](O)[C@H]2O[C@H]2C[C@](C)(N)[C@H](O)[C@H](C)O2)Oc2ccc(cc2Cl)[C@H]1O", "target or system": "Enterococcus faecalis", "test": "microbial growth", "test system": "VRE", "conditions": "drug-resistant strain", "quantity": "MIC", "value": "64 µg/mL"}
{"SMILES": "N#C[Se]Cc1cc(=O)oc2cc(O)ccc12", "target or system": "HeLa", "test": "cell growth or viability, SRB", "quantity": "GI50", "value": "20 µM"}
{"SMILES": "Nc1ccn([C@@H]2O[C@H](COCc3ccccc3)[C@@H](OCc3ccccc3)[C@H](OCc3ccccc3)[C@H]2I)c(=O)n1", "target or system": "Japanese encephalitis virus", "test": "viral replication, inhibitor, ELISA", "test system": "Vero", "quantity": "IC50", "value": "> 20 µM"}
{"SMILES": "C#Cc1cccc(O)c1C=NNC(=O)c1ccc(COC)cc1", "target or system": "Aspergillus fumigatus", "test": "microbial growth", "conditions": "48 h, pH 6.5", "quantity": "MIC80", "value": "> 16 µg/mL"}
{"SMILES": "C[S+]([O-])CCCCN=C=S (stereo not drawn)", "target or system": "HDFa", "test": "cell growth or viability, MTT", "conditions": "24 h", "quantity": "IC50", "value": "49.8 µM"}
{"SMILES": "N.N.[Cl][Pt][Cl]", "target or system": "SU-DHL-6", "test": "cell growth or viability, ATP luminescence", "conditions": "10 µM, 72 h", "quantity": "inhibition", "value": "100%"}
{"SMILES": "O=[N+]([O-])NC(=S)NN=Cc1ccc(F)cc1", "target or system": "Leishmania major", "test": "parasite growth", "test system": "J774.A1", "conditions": "72 h, intracellular, amastigote", "quantity": "IC50", "value": "76.4 µM"}
{"SMILES": "C#Cc1cccc(C=NNC(=O)c2ccc(Br)cc2)c1O", "target or system": "Aspergillus fumigatus", "test": "microbial growth", "conditions": "48 h, pH 6.5", "quantity": "MIC80", "value": "4 µg/mL"}
{"SMILES": "CC[C@H](C)[C@H](NC(=O)[C@@H]1CCCN1C(=O)[C@H](CCC(=O)O)NC(=O)[C@H](CC(C)C)NC(=O)[C@@H](N)C(C)C)C(=O)N[C@@H](CC(C)C)C(=O)N[C@@H](Cc1c[nH]cn1)C(=O)N[C@@H](CO)C(=O)N[C@H](C(=O)O)[C@@H](C)OP(=O)(O)O", "target or system": "HeLa", "test": "cell growth or viability, MTT", "conditions": "72 h", "quantity": "IC50", "value": "0.82 µM"}
{"SMILES": "C#Cc1ccc(O)c(C=NNC(=O)c2ccc(COC)cc2)c1", "target or system": "Aspergillus fumigatus", "test": "microbial growth", "conditions": "48 h, pH 6.5", "quantity": "MIC80", "value": "1 µg/mL"}
{"SMILES": "N#C[Se]CCCCOc1ccc2c(-c3ccccc3)cc(=O)oc2c1", "target or system": "HeLa", "test": "cell growth or viability, SRB", "quantity": "GI50", "value": "23 µM"}
{"SMILES": "Cc1ccc(C=NNC(=S)N[N+](=O)[O-])cc1", "target or system": "Leishmania major", "test": "parasite growth, MTT", "conditions": "72 h, promastigote", "quantity": "IC50", "value": "346 µM"}
{"SMILES": "O=c1[nH]c(=O)n([C@@H]2O[C@H](COCc3ccccc3)[C@@H](OCc3ccccc3)[C@H](OCc3ccccc3)[C@H]2I)cc1F", "target or system": "Japanese encephalitis virus", "test": "viral replication, inhibitor, ELISA", "test system": "Vero", "quantity": "IC50", "value": "4.98 µM"}
{"SMILES": "C#Cc1ccc(O)c(C=NNC(=O)c2ccc(Br)cc2Br)c1", "target or system": "Aspergillus fumigatus", "test": "microbial growth", "conditions": "48 h, pH 6.5", "quantity": "MIC80", "value": "2 µg/mL"}
